Laboratory results: ChEMBL document CHEMBL2057200, “Design and synthesis of potent antagonists containing rigid spirocyclic privileged structures for the CGRP receptor” (Bioorg Med Chem Lett, 2012)

Key:
[1] = target: T1, Calcitonin gene-related peptide type 1 receptor (Homo sapiens, UniProt O60894+Q16602); assay: Displacement of [125I]CGRP from CGRP receptor in human SK-N-MC cells; format: cell-based
Summary of the method: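 Radioligand competition binding in human neuroblastoma SK-N-MC cells, which endogenously express CGRP receptor of identical sequence to the cloned human receptor. IC50 determined from compound competition for the radioligand.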

[2] = Inhibition of CGRP-induced dilation in potassium chloride pre-contracted ex vivo migraine model of human intracranial artery rings
Cytochrome P450 3A4 = Cytochrome P450 3A4 (Homo sapiens, UniProt P08684); assay: Inhibition of CYP3A4; format: ADME
Chain of Cytochrome P450 3A4 (P08684 whole entry, canonical isoform): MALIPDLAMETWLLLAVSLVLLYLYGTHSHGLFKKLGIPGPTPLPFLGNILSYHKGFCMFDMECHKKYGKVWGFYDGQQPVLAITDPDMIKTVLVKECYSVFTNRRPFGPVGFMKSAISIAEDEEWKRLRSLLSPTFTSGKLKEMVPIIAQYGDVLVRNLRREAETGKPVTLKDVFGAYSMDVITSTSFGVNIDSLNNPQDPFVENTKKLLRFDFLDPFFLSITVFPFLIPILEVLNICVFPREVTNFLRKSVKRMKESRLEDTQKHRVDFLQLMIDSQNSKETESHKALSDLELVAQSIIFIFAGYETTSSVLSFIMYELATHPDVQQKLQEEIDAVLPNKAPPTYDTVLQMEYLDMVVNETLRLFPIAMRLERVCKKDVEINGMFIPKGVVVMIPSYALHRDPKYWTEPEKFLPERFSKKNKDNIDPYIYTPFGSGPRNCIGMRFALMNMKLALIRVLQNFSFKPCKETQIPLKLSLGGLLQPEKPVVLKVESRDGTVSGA

[3] = target: cytochrome P450 (isoform not stated) (Homo sapiens, UniProt P04798+P05177+P05181+P08684+P10632+P10635+P11509+P11712+P13584+P20813+P20815+P20853+P24462+P24903+P33260+P33261+P51589+P78329+P98187+Q02928+Q08477+Q16678+Q16696+Q5TCH4+Q6VVX0+Q7Z449+Q8TAV3+Q96SQ9+Q9HB55); assay: Inhibition of cytochrome P450; format: ADME
[4] = target: T1, Calcitonin gene-related peptide type 1 receptor; assay: Antagonist activity at CGRP receptor in human SK-N-MC cells assessed as inhibition of CGRP-stimulated formation of cyclic AMP; format: functional, cell-based
Cytochrome P450 2C19 = Cytochrome P450 2C19 (Homo sapiens, UniProt P33261); assay: Inhibition of recombinant CYP2C19; format: ADME
Chain of Cytochrome P450 2C19 (P33261 whole entry): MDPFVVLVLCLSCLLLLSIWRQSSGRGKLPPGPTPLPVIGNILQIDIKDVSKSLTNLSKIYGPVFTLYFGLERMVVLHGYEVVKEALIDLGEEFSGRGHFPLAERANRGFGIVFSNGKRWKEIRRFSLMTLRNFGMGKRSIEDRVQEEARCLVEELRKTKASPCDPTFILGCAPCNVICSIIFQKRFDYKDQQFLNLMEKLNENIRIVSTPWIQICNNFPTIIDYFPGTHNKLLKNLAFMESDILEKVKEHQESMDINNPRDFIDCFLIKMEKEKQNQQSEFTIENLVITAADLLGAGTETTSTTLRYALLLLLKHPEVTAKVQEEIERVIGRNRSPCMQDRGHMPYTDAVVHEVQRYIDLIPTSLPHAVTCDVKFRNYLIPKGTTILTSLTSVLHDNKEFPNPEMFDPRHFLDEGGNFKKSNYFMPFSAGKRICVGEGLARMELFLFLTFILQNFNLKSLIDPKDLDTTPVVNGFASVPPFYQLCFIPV

[5] = Metabolic stability of the compound in rat liver microsomes assessed as compound remaining at 3 uM after 10 mins; format: ADME, Microsome; details: read-out: Stability
Cytochrome P450 2C9 = Cytochrome P450 2C9 (Homo sapiens, UniProt P11712); assay: Inhibition of recombinant CYP2C9; format: ADME
Chain of Cytochrome P450 2C9 (P11712 whole entry): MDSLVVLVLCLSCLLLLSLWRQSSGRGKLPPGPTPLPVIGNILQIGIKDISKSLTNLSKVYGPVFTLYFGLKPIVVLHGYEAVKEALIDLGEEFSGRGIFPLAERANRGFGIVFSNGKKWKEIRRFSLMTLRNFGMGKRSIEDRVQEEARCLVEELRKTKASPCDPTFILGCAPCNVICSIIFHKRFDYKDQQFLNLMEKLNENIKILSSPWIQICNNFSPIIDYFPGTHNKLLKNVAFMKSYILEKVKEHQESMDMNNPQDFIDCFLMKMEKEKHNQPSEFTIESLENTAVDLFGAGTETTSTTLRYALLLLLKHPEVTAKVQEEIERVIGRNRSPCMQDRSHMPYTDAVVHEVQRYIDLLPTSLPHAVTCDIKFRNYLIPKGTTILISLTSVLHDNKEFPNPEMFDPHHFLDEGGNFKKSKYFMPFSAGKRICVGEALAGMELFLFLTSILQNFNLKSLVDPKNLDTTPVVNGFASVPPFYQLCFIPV

[6] = Metabolic stability of the compound in human liver microsomes assessed as compound remaining at 3 uM after 10 mins; format: ADME, Microsome; details: read-out: Stability
Cytochrome P450 1A2 = target: T2, Cytochrome P450 1A2 (Homo sapiens, UniProt P05177); assay: Inhibition of recombinant CYP1A2; format: ADME
T2 sequence (P05177 whole entry): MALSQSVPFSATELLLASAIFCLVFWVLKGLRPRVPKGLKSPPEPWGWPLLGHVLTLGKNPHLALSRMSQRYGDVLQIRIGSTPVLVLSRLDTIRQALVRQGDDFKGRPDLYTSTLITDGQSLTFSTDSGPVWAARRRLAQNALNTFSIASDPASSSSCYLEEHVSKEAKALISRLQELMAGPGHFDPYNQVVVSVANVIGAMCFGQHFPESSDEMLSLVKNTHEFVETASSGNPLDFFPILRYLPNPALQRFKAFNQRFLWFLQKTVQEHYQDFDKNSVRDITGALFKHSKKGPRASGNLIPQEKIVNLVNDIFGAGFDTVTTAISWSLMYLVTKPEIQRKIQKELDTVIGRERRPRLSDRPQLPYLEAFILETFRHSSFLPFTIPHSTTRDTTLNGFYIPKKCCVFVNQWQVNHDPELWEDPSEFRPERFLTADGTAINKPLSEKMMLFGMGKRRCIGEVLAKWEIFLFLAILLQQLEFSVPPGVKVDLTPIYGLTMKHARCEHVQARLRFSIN

T1 sequence (Q16602 whole entry, one chain of several): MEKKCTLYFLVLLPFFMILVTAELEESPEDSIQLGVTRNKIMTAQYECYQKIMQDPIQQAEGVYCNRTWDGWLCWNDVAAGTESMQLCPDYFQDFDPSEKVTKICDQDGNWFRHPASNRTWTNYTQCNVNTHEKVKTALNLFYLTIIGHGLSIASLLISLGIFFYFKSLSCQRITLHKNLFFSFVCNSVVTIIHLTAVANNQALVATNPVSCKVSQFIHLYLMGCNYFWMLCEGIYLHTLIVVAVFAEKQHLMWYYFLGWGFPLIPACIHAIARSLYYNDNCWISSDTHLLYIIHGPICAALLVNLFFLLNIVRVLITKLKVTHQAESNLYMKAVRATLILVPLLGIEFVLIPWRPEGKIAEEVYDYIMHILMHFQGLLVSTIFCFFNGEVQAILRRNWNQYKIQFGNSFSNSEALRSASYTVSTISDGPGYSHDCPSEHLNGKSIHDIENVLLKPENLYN

SMILES	IC50 [1] [µM]	EC50 [4] [µM]	also measured
O=C(N[C@H](Cc1csc2ccccc12)C(=O)N1CCC(C2CCNCC2)CC1)N1CCC(n2c(=O)[nH]c3ccccc32)CC1	0.004	–	–
O=C(N[C@H](Cc1csc2ccccc12)C(=O)N1CCC(N2CCCCC2)CC1)N1CCC2(CC1)N=C(c1ccccc1)NC2=O	0.02	0.013	EC50 [2]: 0.063 µM; IC50 (Cytochrome P450 3A4): < 1 µM; IC50 [3]: > 40 µM
O=C1Cc2ccccc2C2(CCN(C(=O)N[C@H](Cc3csc4ccccc34)C(=O)N3CCC(N4CCCCC4)CC3)CC2)N1	0.029	0.015	–
O=C(N[C@H](Cc1csc2ccccc12)C(=O)N1CCC(N2CCCCC2)CC1)N1CCC(n2c(=O)[nH]c3ccccc32)CC1	0.009	–	–
O=C(N[C@H](Cc1csc2ccccc12)C(=O)N1CCC(N2CCCCC2)CC1)N1CCC2(CC1)N=C(c1ccncc1)NC2=O	1.4	–	–
O=C(N[C@H](Cc1csc2ccccc12)C(=O)N1CCC(N2CCCCC2)CC1)N1CCC2(CC1)C(=O)Nc1ccccc12	0.17	–	–
O=C1Nc2ccccc2C2(CCN(C(=O)N[C@H](Cc3csc4ccccc34)C(=O)N3CCC(N4CCCCC4)CC3)CC2)O1	0.02	0.031	EC50 [2]: 0.019 µM; IC50 (Cytochrome P450 3A4): < 1 µM; IC50 [3]: > 40 µM
O=C1Nc2ccccc2C2(CCN(C(=O)N[C@H](Cc3csc4ccccc34)C(=O)N3CCC(N4CCCCC4)CC3)CC2)N1	0.005	0.003	IC50 (Cytochrome P450 2C19): > 40 µM; EC50 [2]: 0.032 µM; remaining at 10 min, 3 µM [5]: 100%; IC50 (Cytochrome P450 2C9): > 40 µM; IC50 (Cytochrome P450 3A4): 0.1 µM; remaining at 10 min, 3 µM [6]: 82%; IC50 (Cytochrome P450 1A2): > 40 µM
O=C(N[C@H](Cc1csc2ccccc12)C(=O)N1CCC(N2CCCCC2)CC1)N1CCC2(CC1)N=C(C1CCCCC1)NC2=O	8.5	–	–

More lines, in order of falling IC50 [1], values ahead:

IC50 [1] [µM]	EC50 [4] [µM]	SMILES	also measured
0.86	–	CN1c2ccccc2C(=O)NC12CCN(C(=O)N[C@H](Cc1csc3ccccc13)C(=O)N1CCC(N3CCCCC3)CC1)CC2	–
0.33	–	O=C(N[C@H](Cc1csc2ccccc12)C(=O)N1CCC(N2CCCCC2)CC1)N1CCC2(CC1)C(=O)NCN2c1ccccc1	–
0.21	–	O=C(N[C@H](Cc1csc2ccccc12)C(=O)N1CCC(N2CCCCC2)CC1)N1CCC2(CC1)N=C(c1cccnc1)NC2=O	–
0.15	0.13	O=C1NCC2(CCN(C(=O)N[C@H](Cc3csc4ccccc34)C(=O)N3CCC(N4CCCCC4)CC3)CC2)c2ccccc21	–
0.023	0.012	O=C1CC2(CCN(C(=O)N[C@H](Cc3csc4ccccc34)C(=O)N3CCC(N4CCCCC4)CC3)CC2)c2ccccc2N1	–
0.003	–	O=C(N[C@H](Cc1csc2ccccc12)C(=O)N1CCC(N2CCCCC2)CC1)N1CCC(N2Cc3ccccc3NC2=O)CC1	–
